Measured values reported in ChEMBL document CHEMBL1140307, “Design and synthesis of alpha-aryloxyphenylacetic acid derivatives: a novel class of PPARalpha/gamma dual agonists with potent antihyperglycemic and lipid modulating activity” (J Med Chem, 2005).
pEC50, pIC50: −log10 of the molar value.

How the values were obtained:
[1] = target: T1, Peroxisome proliferator-activated receptor alpha (Homo sapiens, UniProt Q07869); experiment: In vitro binding affinity for human PPAR alpha
T1 sequence (Q07869 whole entry): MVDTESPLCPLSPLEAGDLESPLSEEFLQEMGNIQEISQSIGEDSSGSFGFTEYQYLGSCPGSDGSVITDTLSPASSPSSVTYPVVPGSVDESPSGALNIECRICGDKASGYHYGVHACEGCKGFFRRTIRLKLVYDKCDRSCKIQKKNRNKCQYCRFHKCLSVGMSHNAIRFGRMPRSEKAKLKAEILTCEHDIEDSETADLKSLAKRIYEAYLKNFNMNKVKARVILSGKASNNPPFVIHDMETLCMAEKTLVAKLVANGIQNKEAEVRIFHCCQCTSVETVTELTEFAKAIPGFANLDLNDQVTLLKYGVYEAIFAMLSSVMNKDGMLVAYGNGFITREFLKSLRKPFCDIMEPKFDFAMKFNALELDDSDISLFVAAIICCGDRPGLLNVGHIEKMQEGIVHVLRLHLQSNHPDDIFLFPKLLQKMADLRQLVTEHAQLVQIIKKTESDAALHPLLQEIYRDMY

[2] = target: T2, Peroxisome proliferator-activated receptor gamma (Homo sapiens, UniProt P37231); experiment: In vitro binding affinity for human PPAR gamma
T2 sequence (P37231 whole entry): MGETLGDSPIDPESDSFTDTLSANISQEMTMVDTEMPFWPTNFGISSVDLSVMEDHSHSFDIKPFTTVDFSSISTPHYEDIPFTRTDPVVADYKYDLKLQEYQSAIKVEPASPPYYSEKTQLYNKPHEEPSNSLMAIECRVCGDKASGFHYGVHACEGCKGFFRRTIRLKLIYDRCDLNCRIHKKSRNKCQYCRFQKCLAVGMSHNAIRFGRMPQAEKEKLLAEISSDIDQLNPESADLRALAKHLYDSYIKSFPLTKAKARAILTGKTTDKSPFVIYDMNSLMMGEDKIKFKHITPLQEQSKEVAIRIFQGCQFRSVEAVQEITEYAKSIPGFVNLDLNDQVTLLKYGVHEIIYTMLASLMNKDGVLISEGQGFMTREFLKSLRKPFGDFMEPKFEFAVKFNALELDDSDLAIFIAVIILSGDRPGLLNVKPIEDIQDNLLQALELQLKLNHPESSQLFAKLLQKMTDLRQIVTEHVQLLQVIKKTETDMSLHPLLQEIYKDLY

[3] = target: T2, Peroxisome proliferator-activated receptor gamma; experiment: Agonist response against human PPAR gamma in transactivation assay; type: functional
[4] = Area under concentration time curve of compound when administered perorally at a dose of 2 mg/kg to dogs; type: ADME, organism-based, Canis lupus familiaris; parameters: dose 2 mg/kg, route oral; settings: dog, in vivo, po
Summary of the method: (§1)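 Male Sprague-Dawley rats (n = 3) and male adult Beagle dogs (n = 4) were fasted overnight. They received either a 2 mg/kg oral gavage dose or a 0.5 mg/kg IV bolus. Blood was drawn into heparin tubes from a femoral arterial cannula (rat) or the jugular vein (dog) at set time points. Plasma was acidified with 0.5 M formate pH 3.0, stored at -70 °C and quantified by LC-MS/MS.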

[5] = Area under concentration time curve of compound when administered perorally at a dose of 2 mg/kg to rats; type: ADME, organism-based; parameters: dose 2 mg/kg, route oral; settings: rat, in vivo, po; summary of the method: as §1
Rattus norvegicus [6] = experiment: Effect (150 mg/kg) on PPAR gamma- mediated effects measured as change in heart weight in rats; type: functional
Summary of the method: (§2)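 Male Sprague-Dawley rats (about 200 g, n = 6) were fed rodent chow and gavaged once daily for 2 weeks with compound in 0.5% methylcellulose. Body weight was recorded on days 1, 4, 6, 8, 11 and 14. Rats were euthanized with CO2 24 h after the last dose, and BAT, heart and liver were weighed. Blood was taken by heart puncture for hematocrit. Results are mean ± SD versus vehicle.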

Rattus norvegicus [7] = experiment: Effect (150 mg/kg) on PPAR gamma- mediated effects measured as change in hematocrit weight in rats; type: functional; summary of the method: as §2
[8] = target: T1, Peroxisome proliferator-activated receptor alpha; experiment: Agonist response against human PPAR alpha in transactivation assay
Rattus norvegicus [9] = experiment: Effect (150 mg/kg) on PPAR gamma- mediated effects measured as change in brown adipose tissue weight in rats; type: functional; summary of the method: as §2
Cricetinae gen. sp. [10] = experiment: Percentage change in the serum cholesterol upon administration of compound (10 mpk) in hamster; type: functional
Summary of the method: (§3)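 Male Golden Syrian hamsters were fed normal rodent chow and dosed orally once daily with compound. Serum total cholesterol and triglyceride were measured and expressed as percent change versus vehicle controls.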

Cricetinae gen. sp. [11] = experiment: Percentage change in the serum triglyceride upon administration of compound (10 mpk) in hamster; type: functional; summary of the method: as §3
Rattus norvegicus [12] = experiment: Effect (150 mg/kg) on PPAR gamma- mediated effects measured as change in liver weight in rats; type: functional; summary of the method: as §2
Cricetinae gen. sp. [13] = experiment: Effect (10 mpk) on serum cholesterol in hamster; type: functional
Summary of the method: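 Male Golden Syrian hamsters on normal rodent chow, dosed orally with test compound (9 days per table legend). Serum total cholesterol and triglyceride were measured in mg/dL. Values are group means, expressed as % change versus the vehicle-treated control group.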

[14] = Half life when administered intravenously at a dose of 0.5 mg/kg to dogs; type: ADME, organism-based, Canis lupus familiaris; parameters: dose 0.5 mg/kg, route intravenous; settings: dog, in vivo, iv; summary of the method: as §1
[15] = Half life when administered intravenously at a dose of 0.5 mg/kg to rats; type: ADME, organism-based; parameters: dose 0.5 mg/kg, route intravenous; settings: rat, in vivo, iv; summary of the method: as §1
[16] = Oral bioavailability in dog; type: ADME, organism-based, Canis lupus familiaris; settings: in vivo; summary of the method: as §1
[17] = Oral bioavailability in rat; type: ADME, organism-based; settings: in vivo; summary of the method: as §1
Rattus norvegicus [18] = experiment: Effect (150 mg/kg) on PPAR gamma- mediated effects measured as change in body weight in rats; type: functional; summary of the method: as §2
Mesocricetus auratus = species: Mesocricetus auratus; experiment: Effect (10 mpk) on serum triglyceride in hamster
Canis familiaris = experiment: Percentage change in the serum cholesterol upon administration of compound (10 mpk) in dogs
[19] = target: T3, Peroxisome proliferator-activated receptor alpha (Homo sapiens) (UniProt Q07869); experiment: Maximal activation of human Peroxisome proliferator activated receptor alpha
T3 sequence (whole entry): T1 sequence (Q07869 whole entry)
Summary of the method: (§4)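 Cell-based transactivation assay using GAL4-PPAR chimeric receptors with a reporter gene carrying a GAL4 response element. The top concentration tested was 3 µM. Values are the mean of three determinations.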

[20] = target: T4, Peroxisome proliferator-activated receptor gamma (Homo sapiens) (UniProt P37231); experiment: Maximal activation of human Peroxisome proliferator activated receptor gamma; summary of the method: as §4
T4 sequence (whole entry): T2 sequence (P37231 whole entry)

Row | SMILES | pIC50 [1] | pIC50 [2] | pEC50 [3] | pEC50 [8] | other results
1 | CCCc1cc(C(=O)CC)cc(CCC)c1O[C@@H](C(=O)O)c1ccc(C(C)C)cc1 | 5.41 | 5.53 | – | – | –
2 | CCCc1cc(C(=O)CC)cc(CCC)c1CC(C(=O)O)c1ccc(C(C)C)cc1 (configuration not stated) | < 4.82 | < 4.30 | – | – | –
3 | CCC(=O)c1cc(C)c(OC(C(=O)O)c2ccccc2)c(C)c1 (configuration not stated) | 5.52 | < 4.30 | – | – | –
4 | CCCc1cc2c(=O)n(C)oc2c(CCC)c1O[C@H](C(=O)O)c1ccc(C(C)C)cc1 | 7.13 | – | 6.41 | 6.17 | AUC [4]: 26.9 µM·h; AUC [5]: 67.5 µM·h; Heart weight (Rattus norvegicus [6]): 1.14 g; Hematocrit (Rattus norvegicus [7]): 45.7%; BAT (Rattus norvegicus [9]): 0.24 g; Change (Cricetinae gen. sp. [10]): -17%; Change (Cricetinae gen. sp. [11]): -9%; Liver weight (Rattus norvegicus [12]): 20.3 g; Cholesterol level (Cricetinae gen. sp. [13]): 106 mg/dL; half-life [14]: 1.6 h; half-life [15]: 7.2 h; bioavailability [16]: 73%; bioavailability [17]: 73%; Body weight (Rattus norvegicus [18]): 278 g; Triglyceride level (Mesocricetus auratus): 303 mg/dL; Change (Canis familiaris): -17.3%
5 | CCCc1cc2c(=O)n(C3CCCCC3)oc2c(CCC)c1O[C@H](C(=O)O)c1ccc(C(C)C)cc1 | < 4.82 | 6.36 | – | – | –
6 | CCC(=O)c1cc(C(C)CC)c(OC(C(=O)O)c2ccccc2)c(C(C)CC)c1 (configuration not stated) | 5.21 | < 4.30 | – | – | –
7 | CN(CCOc1ccc(CC2SC(=O)NC2=O)cc1)c1ccccn1 (configuration not stated) [ROSIGLITAZONE] | – | – | – | – | Heart weight (Rattus norvegicus [6]): 1.46 g; Hematocrit (Rattus norvegicus [7]): 41.3%; BAT (Rattus norvegicus [9]): 1.03 g; Liver weight (Rattus norvegicus [12]): 16.6 g; Body weight (Rattus norvegicus [18]): 322 g

Second part, led by results:

Row | pIC50 [1] | pIC50 [2] | pEC50 [3] | pEC50 [8] | SMILES | other results
8 | 5.85 | 6.28 | 6.44 | – | CCCc1c(O[C@H](C(=O)O)c2ccc(C(C)C)cc2)c(Cl)cc2c1oc(=O)n2CC | –
9 | 6.10 | 5.33 | – | – | CCCc1cc(C(=O)c2ccccc2)cc(CCC)c1OC(C(=O)O)c1ccccc1 (configuration not stated) | –
10 | 6.64 | 6.80 | 6.37 | 6.57 | CCCc1cc2c(=O)n(C(C)C)oc2c(CCC)c1O[C@H](C(=O)O)c1ccc(C(C)C)cc1 | –
11 | 7.13 | 7.00 | 6.92 | 6.54 | CCCc1cc2c(oc(=O)n2CC)c(CCC)c1O[C@H](C(=O)O)c1ccc(C(C)C)cc1 | AUC [4]: 9.1 µM·h; AUC [5]: 127 µM·h; Heart weight (Rattus norvegicus [6]): 1.1 g; Hematocrit (Rattus norvegicus [7]): 45.6%; BAT (Rattus norvegicus [9]): 0.24 g; Change (Cricetinae gen. sp. [10]): -25%; Change (Cricetinae gen. sp. [11]): -6%; Liver weight (Rattus norvegicus [12]): 22.4 g; bioavailability [16]: 35%; bioavailability [17]: 72%; Body weight (Rattus norvegicus [18]): 283 g
12 | 7.19 | 6.68 | 6.32 | 7.12 | CCCc1cc(C(=O)CC)cc(CCC)c1O[C@H](C(=O)O)c1ccc(CC)cc1 | –
13 | 7.24 | 6.66 | 6.74 | 7.41 | CCCc1cc(C(=O)CC)cc(CCC)c1O[C@H](C(=O)O)c1ccc(CC(C)C)cc1 | Maximal activation [19]: 807%; Maximal activation [20]: 66%
14 | 6.10 | 6.59 | 6.43 | – | CCCc1cc2c(=O)n(C(C)C)oc2c(CCC)c1O[C@H](C(=O)O)c1ccc(CC(C)C)cc1 | –
15 | 7.29 | 5.56 | – | 7.00 | CCCc1cc(C(=O)CC)cc(CCC)c1OC(C(=O)O)c1ccccc1 (configuration not stated) | –
16 | 6.41 | 7.07 | 6.19 | – | CCCc1cc2c(oc(=O)n2C)c(CCC)c1O[C@H](C(=O)O)c1ccc(C(C)C)cc1 | –
